Columns and labels:
Assay type in all cases: functional
Mus musculus [1] = assay: Inhibition of delayed type hypersensitivity granuloma results at 100 mg/kg in dry weight
Outline: (§1)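 Groups of 10 female CF-1 mice (25 g) were sensitised sc over the inguinal lymph node with mBSA emulsion in Freund's incomplete adjuvant plus dextran. Two mBSA-soaked hydroxyapatite disks were implanted per mouse. Sc dosing ran daily from implantation to day 9, then granulomas were excised for wet and dry weights. Student's paired t test.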

Mus musculus [2] = assay: Inhibition of antigen-induced arthritis (AIA) in mice at the dose of 100 mg/kg in the non-injected paw
Mus musculus [3] = assay: Inhibition of antigen-induced arthritis (AIA) in mice at the dose of 200 mg/kg in the non-injected paw
Mus musculus [4] = assay: Inhibition of antigen-induced arthritis (AIA) in mice at the dose of 50 mg/kg in the non-injected paw
Rattus norvegicus [5] = assay: Inhibition of rat adjuvant induced polyarthritis (AIP) at the dose of 100 mg/kg in the injected paw
Outline: (§2)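 Rats received adjuvant (M. tuberculosis in mineral oil) into the left hindpaw on day 0. Compounds in sterile saline, pH 7.0, were given sc once daily for 28 days, with sc vehicle arthritic controls. Paw volume change in injected and noninjected hindpaws was measured on day 28 by mercury-displacement plethysmography.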

Rattus norvegicus [6] = assay: Inhibition of rat adjuvant induced polyarthritis (AIP) at the dose of 100 mg/kg in the non-injected paw; outline: as §2
Rattus norvegicus [7] = assay: Inhibition of rat adjuvant induced polyarthritis (AIP) at the dose of 15 mg/kg in the injected paw; outline: as §2
Rattus norvegicus [8] = assay: Inhibition of rat adjuvant induced polyarthritis (AIP) at the dose of 15 mg/kg in the non-njected paw; outline: as §2
Mus musculus [9] = assay: Inhibition of delayed type hypersensitivity granuloma results at 100 mg/kg in wet weight; outline: as §1
Mus musculus [10] = assay: Inhibition of antigen induced arthritis (AIA) in mice at the dose of 100 mg/kg
Outline: (§3)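 Mice were immunised, boosted after 7 days, and challenged 14 days later with 200 μg mBSA in saline into the left rear stifle joint. Dosing was sc in saline at pH 7.0, 5 of 7 days, from challenge (day 0) to day 28. H&E sagittal joint sections were graded 1–5 each for soft tissue inflammation, pannus, and cartilage and bone erosion, then summed (max 20). One-way ANOVA vs vehicle.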

Mus musculus [11] = assay: Inhibition of antigen induced arthritis (AIA) in mice at the dose of 50 mg/kg; outline: as §3
Mus musculus [12] = assay: Inhibition of delayed type hypersensitivity granuloma results at 25 mg/kg in wet weight; outline: as §1
Mus musculus [13] = assay: Inhibition of delayed type hypersensitivity granuloma results at 25 mg/kg in dry weight; outline: as §1
Mus musculus [14] = assay: Inhibition of delayed type hypersensitivity granuloma results at 50 mg/kg in dry weight; outline: as §1
Mus musculus [15] = assay: Inhibition of delayed type hypersensitivity granuloma results at 50 mg/kg in wet weight; outline: as §1
Rattus norvegicus [16] = assay: Inhibition of rat adjuvant induced polyarthritis (AIP) at the dose of 5 mg/kg in the injected paw; outline: as §2
Rattus norvegicus [17] = assay: Inhibition of rat adjuvant induced polyarthritis (AIP) at the dose of 60 mg/kg in the injected paw; outline: as §2
Rattus norvegicus [18] = assay: Inhibition of rat adjuvant-induced polyarthritis (AIP) at the dose of 100 mg/kg in the non-injected paw; outline: as §2
Rattus norvegicus [19] = assay: Inhibition of rat adjuvant-induced polyarthritis (AIP) at the dose of 15 mg/kg in the non-injected paw; outline: as §2
Rattus norvegicus [20] = assay: Inhibition of rat adjuvant-induced polyarthritis (AIP) at the dose of 5 mg/kg in the non-injected paw; outline: as §2
Rattus norvegicus [21] = assay: Inhibition of rat adjuvant-induced polyarthritis (AIP) at the dose of 60 mg/kg in the non-injected paw; outline: as §2
Mus musculus [22] = assay: Inhibition of antigen-induced arthritis (AIA) in mice at the dose of 100 mg/kg; outline: as §3
Rattus norvegicus [23] = assay: Inhibition of rat adjuvant induced polyarthritis (AIP) at the dose of 15 mg/kg in the non-injected paw; outline: as §2
Rattus norvegicus [24] = assay: Inhibition of rat adjuvant-induced arthritis (AIP) at the dose of 100 mg/kg in the non-injected paw; outline: as §2
Rattus norvegicus [25] = assay: Inhibition of rat adjuvant-induced arthritis (AIP) at the dose of 15 mg/kg in the non-injected paw; outline: as §2
Mus musculus [26] = assay: Inhibition of antigen-induced arthritis (AIA) in mice at the dose of 200 mg/kg; outline: as §3
Mus musculus [27] = assay: Inhibition of antigen-induced arthritis (AIA) in mice at the dose of 25 mg/kg; outline: as §3
Mus musculus [28] = assay: Inhibition of antigen-induced arthritis (AIA) in mice at the dose of 50 mg/kg; outline: as §3
Rattus norvegicus [29] = assay: Inhibition of rat adjuvant induced arthritis (AIP) at the dose of 100 mg/kg in the non-injected paw; outline: as §2
Rattus norvegicus [30] = assay: Inhibition of rat adjuvant induced arthritis (AIP) at the dose of 15 mg/kg in the non-injected paw; outline: as §2
Rattus norvegicus [31] = assay: Inhibition of rat adjuvant induced arthritis (AIP) at the dose of 60 mg/kg in the non-injected paw; outline: as §2
Rattus norvegicus [32] = assay: Inhibition of rat adjuvant induced arthritis (AIP) at the dose of 5 mg/kg in the non-injected paw; outline: as §2

Row | SMILES | inhibition in vivo at 100 mg/kg (Mus musculus [1]) [%] | inhibition in vivo at 100 mg/kg (Rattus norvegicus [5]) [%] | inhibition in vivo at 100 mg/kg (Rattus norvegicus [6]) [%] | inhibition in vivo at 15 mg/kg (Rattus norvegicus [7]) [%] | inhibition in vivo at 100 mg/kg (Mus musculus [9]) [%] | inhibition in vivo at 100 mg/kg (Mus musculus [22]) [%] | further results
1 | CCOP(=O)(OCC)C1(P(=O)(OCC)OCC)CC(C(=O)C2CCCCC2)=NN1 | 31 | 16 | 29 | 9 | 33 |  | inhibition in vivo at 100 mg/kg (Mus musculus [2]): 3%; inhibition in vivo at 200 mg/kg (Mus musculus [3]): 11%; inhibition in vivo at 50 mg/kg (Mus musculus [4]): 30%; inhibition in vivo at 15 mg/kg (Rattus norvegicus [8]): 14%
2 | CCOP(=O)(OCC)C1(P(=O)(OCC)OCC)CC(C(=O)C(C)(C)C)=NN1 | 59 | 21 |  | 21 | 65 |  | inhibition in vivo at 100 mg/kg (Mus musculus [10]): 16%; inhibition in vivo at 50 mg/kg (Mus musculus [11]): 28%; inhibition in vivo at 25 mg/kg (Mus musculus [12]): 46%; inhibition in vivo at 25 mg/kg (Mus musculus [13]): 38%; inhibition in vivo at 50 mg/kg (Mus musculus [14]): 48%; inhibition in vivo at 50 mg/kg (Mus musculus [15]): 51%; inhibition in vivo at 5 mg/kg (Rattus norvegicus [16]): 27%; inhibition in vivo at 60 mg/kg (Rattus norvegicus [17]): 38%; inhibition in vivo at 100 mg/kg (Rattus norvegicus [18]): 76%; inhibition in vivo at 15 mg/kg (Rattus norvegicus [19]): 55%; inhibition in vivo at 5 mg/kg (Rattus norvegicus [20]): 64%; inhibition in vivo at 60 mg/kg (Rattus norvegicus [21]): 64%
3 | CCOP(=O)(OCC)C1(P(=O)(OCC)OCC)CC(C(=O)c2ccc(Cl)cc2Cl)=NN1 | 44 | 0 | 12 | 3 | 55 | 0 | inhibition in vivo at 15 mg/kg (Rattus norvegicus [23]): 38%
4 | CCOP(=O)(OCC)C1(P(=O)(OCC)OCC)CC(C(=O)c2ccc(Cl)cc2)=NN1 | 33 |  |  |  | 28 |  | 
5 | CCOP(=O)(OCC)C1(P(=O)(OCC)OCC)CC(C(=O)c2ccccc2)=NN1Cc1cccc(CN2N=C(C(=O)c3ccccc3)CC2(P(=O)(OCC)OCC)P(=O)(OCC)OCC)c1 | -31 |  |  |  |  |  | 
6 | CCOP(=O)(OCC)C1(P(=O)(OCC)OCC)CC(C(=O)c2cccc(C)c2)=NN1 | 41 | 3 |  | 6 | 41 |  | inhibition in vivo at 100 mg/kg (Mus musculus [2]): 16%; inhibition in vivo at 100 mg/kg (Rattus norvegicus [24]): 50%; inhibition in vivo at 15 mg/kg (Rattus norvegicus [25]): 54%
7 | CCOP(=O)(OCC)C1(P(=O)(OCC)OCC)CC(C(=O)c2ccccc2F)=NN1 | 17 |  |  |  | 20 |  | 
8 | CCOP(=O)(OCC)C1(P(=O)(OCC)OCC)CC(C(=O)c2ccccc2)=NN1 | 51 | 13 |  | 25 | 56 | 48 | inhibition in vivo at 200 mg/kg (Mus musculus [26]): 48%; inhibition in vivo at 25 mg/kg (Mus musculus [27]): 16%; inhibition in vivo at 50 mg/kg (Mus musculus [28]): 35%; inhibition in vivo at 25 mg/kg (Mus musculus [12]): 36%; inhibition in vivo at 25 mg/kg (Mus musculus [13]): 42%; inhibition in vivo at 50 mg/kg (Mus musculus [14]): 42%; inhibition in vivo at 50 mg/kg (Mus musculus [15]): 33%; inhibition in vivo at 100 mg/kg (Rattus norvegicus [29]): 50%; inhibition in vivo at 15 mg/kg (Rattus norvegicus [30]): 31%; inhibition in vivo at 60 mg/kg (Rattus norvegicus [31]): 56%; inhibition in vivo at 5 mg/kg (Rattus norvegicus [16]): 28%; inhibition in vivo at 60 mg/kg (Rattus norvegicus [17]): 23%; inhibition in vivo at 5 mg/kg (Rattus norvegicus [32]): 50%
9 | CCOP(=O)(OCC)C1(P(=O)(OCC)OCC)CC(C(=O)c2ccc(OC)cc2)=NN1 | 50 | 0 | 16 | 12 | 35 | 23 | inhibition in vivo at 15 mg/kg (Rattus norvegicus [23]): 17%
